Assay results: ChEMBL document CHEMBL2010694, “Indolyl and dihydroindolyl N-glycinamides as potent and in vivo active NPY5 antagonists” (Bioorg Med Chem Lett, 2012); call rule not given here
Converted amounts (≈) assume the structure as drawn.

Tests used:
[1] = Volume of distribution at steady state in Sprague-Dawley rat plasma at 2 mg/kg, po and 1 mg/kg, iv after 24 hrs wash out period by HPLC analysis; assay type: ADME, organism-based; conditions: read-out: Vdss
Summary of the method: (§1)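 Male Sprague-Dawley rats (200–250 g), jugular and carotid artery cannulated; compound dissolved in 20% beta cyclodextrin, pH adjusted with methane sulfonic acid. Serial blood sampled at 12 time points over 24 h post dose by automated sampler; plasma from centrifugation analysed by HPLC; PK parameters by non-compartmental analysis of plasma concentration–time profile.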

[2] = Protein binding in human; assay type: ADME, organism-based; conditions: plasma, read-out: PB (converted)
[3] = Clearance in Sprague-Dawley rat plasma at 2 mg/kg, po and 1 mg/kg, iv after 24 hrs wash out period by HPLC analysis; assay type: ADME, organism-based; summary of the method: as §1
[4] = Half life in Sprague-Dawley rat plasma at 2 mg/kg, po and 1 mg/kg, iv after 24 hrs wash out period by HPLC analysis; assay type: ADME, organism-based; summary of the method: as §1
[5] = Tmax in Sprague-Dawley rat plasma at 2 mg/kg, po and 1 mg/kg, iv after 24 hrs wash out period by HPLC analysis; assay type: ADME, organism-based; summary of the method: as §1
[6] = Absolute oral bioavailability in Sprague-Dawley rat at 2 mg/kg after 24 hrs wash out period by HPLC analysis; assay type: ADME, organism-based; conditions: in vivo; summary of the method: as §1
[7] = test system: Rattus norvegicus; experiment: Antiobesity activity in po dosed cPP-induced feeding Sprague-Dawley rat model assessed as reduction in food intake measured 1 hr post cpp challenge; assay type: functional
Summary of the method: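 Rats pretreated orally at 0.1, 1 or 10 mg/kg (vehicle 20% cyclodextrin) 1 h before intracerebroventricular infusion of Y5-selective peptide agonist cPP, 0.6 nmol in normal saline; food intake recorded, n = 7–14 per group.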

[8] = Drug uptake in cPP-induced feeding Sprague-Dawley rat model brain at 10 mg/kg, po after 1 hr; assay type: ADME, organism-based; parameters: dose 10 mg/kg, route oral; conditions: read-out: Drug uptake
Summary of the method: (§2)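 Satellite animals from the cPP feeding study dosed orally at 0.1, 1 or 10 mg/kg; plasma (ng/mL) and brain (ng/g) levels measured 1 h after dosing.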

[9] = test system: Liver microsomes; experiment: Intrinsic clearance in rat liver microsomes at 1 uM by LC/MS analysis; assay type: ADME, Microsome
Summary of the method: (§3)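 Compound incubated with human or rat liver microsomes; reaction quenched with acetonitrile, centrifuged, and remaining drug in supernatant measured by LC/MS to estimate T1/2, from which intrinsic clearance was derived.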

[10] = Clearance in Sprague-Dawley rat blood at 2 mg/kg, po and 1 mg/kg, iv after 24 hrs wash out period by HPLC analysis; assay type: ADME, organism-based; conditions: whole blood; summary of the method: as §1
[11] = target: T1, Neuropeptide Y receptor type 5 (Homo sapiens, UniProt Q15761); experiment: Displacement of [125I]peptide YY from human NPY5 receptor
T1 sequence (Q15761 whole entry): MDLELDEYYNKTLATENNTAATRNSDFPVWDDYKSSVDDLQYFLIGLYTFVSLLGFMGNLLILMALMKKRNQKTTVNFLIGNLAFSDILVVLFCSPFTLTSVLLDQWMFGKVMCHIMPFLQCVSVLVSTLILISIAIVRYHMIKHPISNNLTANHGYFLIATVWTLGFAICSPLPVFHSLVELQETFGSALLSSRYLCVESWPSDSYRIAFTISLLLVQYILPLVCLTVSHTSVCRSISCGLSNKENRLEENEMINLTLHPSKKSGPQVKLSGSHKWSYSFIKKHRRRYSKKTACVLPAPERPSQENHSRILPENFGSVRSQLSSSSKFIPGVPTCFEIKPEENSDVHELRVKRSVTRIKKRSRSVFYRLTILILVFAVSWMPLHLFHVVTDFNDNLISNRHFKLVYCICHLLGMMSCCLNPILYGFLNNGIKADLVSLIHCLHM

[12] = target: Cytochrome P450 2C19 (Homo sapiens, UniProt P33261); experiment: Inhibition of CYP2C19; assay type: ADME
[13] = Cmax in Sprague-Dawley rat plasma at 2 mg/kg, po and 1 mg/kg, iv after 24 hrs wash out period by HPLC analysis; assay type: ADME, organism-based; summary of the method: as §1
[14] = target: Cytochrome P450 2D6 (Homo sapiens, UniProt P10635); experiment: Inhibition of CYP2D6; assay type: ADME
[15] = Drug uptake in cPP-induced feeding Sprague-Dawley rat model brain at 0.1 mg/kg, po after 1 hr; assay type: ADME, organism-based; parameters: dose 0.1 mg/kg, route oral; conditions: read-out: Drug uptake; summary of the method: as §2
[16] = Plasma concentration in cPP-induced feeding Sprague-Dawley rat model at 10 mg/kg, po after 1 hr; assay type: ADME, organism-based; parameters: dose 10 mg/kg, route oral; summary of the method: as §2
[17] = target: T2, Cytochrome P450 2C8 (Homo sapiens, UniProt P10632); experiment: Inhibition of CYP2C8; assay type: ADME
T2 sequence (P10632 whole entry): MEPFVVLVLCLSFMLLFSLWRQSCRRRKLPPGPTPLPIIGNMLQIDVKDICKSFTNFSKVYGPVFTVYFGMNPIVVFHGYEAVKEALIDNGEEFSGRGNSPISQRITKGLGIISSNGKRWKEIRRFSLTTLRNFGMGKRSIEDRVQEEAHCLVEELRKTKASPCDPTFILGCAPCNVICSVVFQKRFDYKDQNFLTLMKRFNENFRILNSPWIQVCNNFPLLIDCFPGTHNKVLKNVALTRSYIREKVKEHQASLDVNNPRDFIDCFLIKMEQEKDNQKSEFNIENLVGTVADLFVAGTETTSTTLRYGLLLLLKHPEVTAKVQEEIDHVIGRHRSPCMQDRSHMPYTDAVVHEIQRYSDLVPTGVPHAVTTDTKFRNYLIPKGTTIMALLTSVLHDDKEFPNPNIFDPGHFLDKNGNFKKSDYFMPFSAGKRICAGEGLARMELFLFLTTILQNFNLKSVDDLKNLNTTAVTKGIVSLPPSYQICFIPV

[18] = Plasma concentration in cPP-induced feeding Sprague-Dawley rat model at 1 mg/kg, po after 1 hr; assay type: ADME, organism-based; parameters: dose 1 mg/kg, route oral; summary of the method: as §2
[19] = target: Cytochrome P450 3A4 (Homo sapiens, UniProt P08684); experiment: Inhibition of CYP3A4; assay type: ADME
[20] = Solubility of the compound at pH 7.4; assay type: physicochemical; conditions: buffer
[21] = test system: Plasma; experiment: Plasma concentration in Sprague-Dawley rat assessed as 2-(5-chloro-1H-indol-1-yl)-N-(4-((propan-2 ylsulfonamido)methyl)cyclohexyl)acetamide level at 10 mg/kg, po after 1 hr by LC-MS/MS analysis; assay type: ADME, organism-based; parameters: dose 10 mg/kg, route oral; conditions: in vivo
Summary of the method: (§4)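 Male Sprague-Dawley rats (300–350 g), femoral artery cannulated; single 10 mg/kg oral dose in an appropriate vehicle, N = 3. Blood taken predose, 1, 2 and 4 h; brains then collected and stored at -80 °C. Equal portions of plasma or homogenized brain from the three rats pooled per time point, protein precipitated, quantified by LC/MS/MS.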

[22] = Drug uptake in cPP-induced feeding Sprague-Dawley rat model brain at 1 mg/kg, po after 1 hr; assay type: ADME, organism-based; parameters: dose 1 mg/kg, route oral; conditions: read-out: Drug uptake; summary of the method: as §2
[23] = Lipophilicity, log D of the compound at pH 7.4; assay type: physicochemical; conditions: buffer
[24] = test system: Brain; experiment: Drug uptake in Sprague-Dawley rat brain assessed as 2-(5-chloro-1H-indol-1-yl)-N-(4-((propan-2-ylsulfonamido)methyl)cyclohexyl)acetamide level at 10 mg/kg, po after 1 hr by LC-MS/MS analysis; assay type: ADME, organism-based; parameters: dose 10 mg/kg, route oral; conditions: in vivo, read-out: Drug uptake; summary of the method: as §4
[25] = test system: Plasma; experiment: Plasma concentration in Sprague-Dawley rat at 10 mg/kg, po by LC-MS/MS analysis; assay type: ADME, organism-based; parameters: dose 10 mg/kg, route oral; conditions: in vivo; summary of the method: as §4
[26] = test system: Brain; experiment: Drug uptake in Sprague-Dawley rat brain at 10 mg/kg, po by LC-MS/MS analysis; assay type: ADME, organism-based; parameters: dose 10 mg/kg, route oral; conditions: in vivo, read-out: Drug uptake; summary of the method: as §4
[27] = Plasma concentration in cPP-induced feeding Sprague-Dawley rat model at 0.1 mg/kg, po after 1 hr; assay type: ADME, organism-based; parameters: dose 0.1 mg/kg, route oral; summary of the method: as §2
[28] = test system: Liver microsomes; experiment: Intrinsic clearance in human liver microsomes at 1 uM by LC/MS analysis; assay type: ADME, Microsome; summary of the method: as §3
[29] = target: T3, Cytochrome P450 1A2 (Homo sapiens, UniProt P05177); experiment: Inhibition of CYP1A2; assay type: ADME
T3 sequence (P05177 whole entry): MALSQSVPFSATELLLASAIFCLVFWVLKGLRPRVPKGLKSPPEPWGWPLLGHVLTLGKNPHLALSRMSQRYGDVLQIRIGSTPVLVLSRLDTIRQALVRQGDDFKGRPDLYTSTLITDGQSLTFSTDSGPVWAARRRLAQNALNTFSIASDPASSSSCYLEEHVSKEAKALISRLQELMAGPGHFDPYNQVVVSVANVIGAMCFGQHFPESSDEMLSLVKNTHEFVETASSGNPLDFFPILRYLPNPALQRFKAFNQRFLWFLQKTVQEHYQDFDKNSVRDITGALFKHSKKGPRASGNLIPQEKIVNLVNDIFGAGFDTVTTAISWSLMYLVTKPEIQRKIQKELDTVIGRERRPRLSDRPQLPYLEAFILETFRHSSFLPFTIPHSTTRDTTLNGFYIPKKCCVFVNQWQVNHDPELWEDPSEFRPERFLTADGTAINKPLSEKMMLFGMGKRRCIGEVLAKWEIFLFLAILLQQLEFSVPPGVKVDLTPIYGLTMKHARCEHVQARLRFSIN

Cytochrome P450 3A4, sequence (P08684 whole entry): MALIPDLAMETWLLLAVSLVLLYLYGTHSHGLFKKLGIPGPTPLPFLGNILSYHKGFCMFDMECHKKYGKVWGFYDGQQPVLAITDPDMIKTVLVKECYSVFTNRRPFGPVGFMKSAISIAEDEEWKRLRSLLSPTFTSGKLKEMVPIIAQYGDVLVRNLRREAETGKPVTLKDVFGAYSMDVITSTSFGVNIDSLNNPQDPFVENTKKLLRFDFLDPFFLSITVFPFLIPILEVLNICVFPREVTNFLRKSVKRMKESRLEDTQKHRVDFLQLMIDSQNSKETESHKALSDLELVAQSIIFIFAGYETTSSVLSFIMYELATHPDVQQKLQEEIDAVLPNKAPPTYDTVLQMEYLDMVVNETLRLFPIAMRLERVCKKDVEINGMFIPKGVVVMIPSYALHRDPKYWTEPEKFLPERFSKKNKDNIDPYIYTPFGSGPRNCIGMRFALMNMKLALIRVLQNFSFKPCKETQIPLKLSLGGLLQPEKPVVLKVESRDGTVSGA
Cytochrome P450 2D6, sequence (P10635 whole entry): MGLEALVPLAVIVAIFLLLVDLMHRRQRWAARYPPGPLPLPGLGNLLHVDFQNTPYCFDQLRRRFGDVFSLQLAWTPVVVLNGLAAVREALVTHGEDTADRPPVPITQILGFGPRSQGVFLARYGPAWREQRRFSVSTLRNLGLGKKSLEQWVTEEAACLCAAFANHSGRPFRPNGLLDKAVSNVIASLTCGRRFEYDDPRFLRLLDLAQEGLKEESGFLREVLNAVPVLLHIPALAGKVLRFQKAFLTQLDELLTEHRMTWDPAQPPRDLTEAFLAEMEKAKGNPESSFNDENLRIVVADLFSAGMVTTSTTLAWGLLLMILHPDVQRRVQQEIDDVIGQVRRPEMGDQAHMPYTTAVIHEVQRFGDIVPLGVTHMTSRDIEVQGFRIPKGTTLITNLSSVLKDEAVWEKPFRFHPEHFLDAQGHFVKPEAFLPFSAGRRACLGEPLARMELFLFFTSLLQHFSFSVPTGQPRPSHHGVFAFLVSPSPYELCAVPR
Cytochrome P450 2C19, sequence (P33261 whole entry): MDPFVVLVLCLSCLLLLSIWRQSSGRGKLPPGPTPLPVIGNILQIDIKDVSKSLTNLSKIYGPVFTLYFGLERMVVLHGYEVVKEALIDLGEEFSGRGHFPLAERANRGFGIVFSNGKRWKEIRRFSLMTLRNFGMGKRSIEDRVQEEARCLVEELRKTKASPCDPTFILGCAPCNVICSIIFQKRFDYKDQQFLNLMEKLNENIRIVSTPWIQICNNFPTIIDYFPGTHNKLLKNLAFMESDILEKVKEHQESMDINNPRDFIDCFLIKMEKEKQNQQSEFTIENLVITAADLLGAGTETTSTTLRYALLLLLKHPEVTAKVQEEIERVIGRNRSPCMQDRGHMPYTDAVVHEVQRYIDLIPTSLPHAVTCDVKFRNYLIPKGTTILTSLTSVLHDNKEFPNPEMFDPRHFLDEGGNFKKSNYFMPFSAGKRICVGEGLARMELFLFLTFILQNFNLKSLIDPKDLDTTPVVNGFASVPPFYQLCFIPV

CC(C)S(=O)(=O)NC[C@H]1CC[C@H](NC(=O)Cn2ccc3cc(Cl)ccc32)CC1
Vd [1]: 2.8 L/kg
fraction unbound [2]: 0.004
clearance [3]: 10 mL/min/kg
half-life [4]: 7.2 h
Tmax [5]: 2 h
bioavailability [6]: 79%
Activity [7]: Dose-dependent effect
minimal effective dose ([7]; read-out: MED): 0.1 mg/kg
concentration at 1 h [8]: 132 ng/g
CLH [9]: 11 mL/min
clearance [10]: 15 mL/min/kg
Ki [11]: 0.3 nM
inhibition (INH) [12]: Not Active
Cmax [13]: 480 ng/mL
inhibition (INH) [14]: Not Active
concentration at 1 h [15]: 6 ng/g
concentration at 1 h [16]: 1260 ng/mL
inhibition (INH) [17]: Not Active
concentration at 1 h [18]: 613 ng/mL
inhibition (INH) [19]: Not Active
solubility [20]: 160 µM (≈ 68.2 µg/mL)
concentration [21]: 8010 nM
concentration at 1 h [22]: 38 ng/g
logD [23]: 1.2
concentration [24]: 641 nM
concentration [25]: 751 nM
concentration [26]: 54 nM
concentration at 1 h [27]: 84 ng/mL
CLH [28]: 1.9 L/min
inhibition (INH) [29]: Not Active
